Assay outcomes deposited in PubChem by The Scripps Research Institute Molecular Screening Center.
HTRA1 inhibitor: HTRA1 (human) protease inhibition; hit rate 0.5% among 340,000; inhibition, % at 5.96 µM; recombinant HTRA1, FP-rhodamine activity-based probe, fluorescence polarization; AID 504803; Q92743; in the data active means inhibition above about 36%;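 further: 0% = enzyme with DMSO and 100% = wells lacking enzyme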
TCR CD3 inh: inhibitors of human TCR-CD3 interaction; AID 651800; inhibition, % at 9.4 µM; TAMRA-labeled TCR probe fluorescence, biochemical; hit rate 0.37% among 360,000; in the data active means inhibition above about 19%;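 further: recombinant mutant TCR 2C K166C tagged with TAMRA read by polarization; 0% = receptor in buffer alone and 100% = receptor with positive control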
SIAE primary: blocks human sialic acid acetylesterase. Q9HAT2. SIAE FP-Rh probe binding, fluorescence polarization. inhibition, % at 9.66 µM. hit rate 0.69% among 370,000. AID 1053197;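 active means inhibition above a cutoff: mean of compounds within the control limits plus 3 SD of those, cut at about 17% in these data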;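 further: 0% = plate median of compound wells and 100% = probe without SIAE protein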
Target sequence (Q9HAT2 whole entry, looked up): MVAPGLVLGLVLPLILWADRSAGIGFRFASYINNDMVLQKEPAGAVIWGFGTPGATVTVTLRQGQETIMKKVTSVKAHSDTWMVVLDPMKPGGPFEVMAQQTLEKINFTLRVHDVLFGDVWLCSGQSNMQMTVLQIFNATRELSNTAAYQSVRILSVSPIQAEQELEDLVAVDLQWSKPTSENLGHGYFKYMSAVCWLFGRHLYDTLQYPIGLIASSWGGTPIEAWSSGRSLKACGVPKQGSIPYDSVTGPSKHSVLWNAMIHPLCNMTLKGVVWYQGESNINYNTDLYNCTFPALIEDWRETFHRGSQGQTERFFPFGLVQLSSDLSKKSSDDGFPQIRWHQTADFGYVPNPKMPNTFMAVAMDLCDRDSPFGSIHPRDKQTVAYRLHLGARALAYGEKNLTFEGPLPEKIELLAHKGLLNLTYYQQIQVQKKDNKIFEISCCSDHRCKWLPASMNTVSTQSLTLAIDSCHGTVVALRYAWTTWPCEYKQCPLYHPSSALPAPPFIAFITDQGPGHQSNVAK
pPAFAH FP inh: pPAFAH (human) enzyme inhibition | recombinant pPAFAH, FP-rhodamine probe fluorescence polarization | inhibition, % at 3.39 µM | hit rate 1.5% among 330,000;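 active means inhibition above the mean inhibition across the screen plus 3 SD, cut at about 25% in these data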;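 further: inhibitors block binding of the rhodamine activity-based probe so polarization drops; 0% = enzyme with DMSO and 100% = wells lacking pPAFAH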
ABHD4 inh: inhibitors of mouse ABHD4; Q8VD66; purified mABHD4, FP-Rh probe fluorescence polarization; inhibition, % at 8.92 µM; hit rate 0.54% among 370,000;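 active means inhibition exceeding the mean over every tested compound plus 3 SD, cut at about 30% in these data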;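 further: 0% = plate median of compound wells and 100% = S159A mutant with DMSO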
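Test system: mABHD4 protein; Read-out basis: % inhibition; Incubation: 45 min + 60 min at 25 °C; Repeats: single replicate; Technique: fluorescence polarization with parallel and perpendicular emission, 525/598 nm; Compound: 8.92 µM, single dose; Benchmarks: full inhibition S159A mutant plus DMSO, zero as sample-well median.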
ABHD4 confirm: confirmation of mouse ABHD4 inhibitors | shares compounds with ABHD4 inh | purified mABHD4, FP-Rh probe fluorescence polarization | inhibition, % at 8.92 µM | hit rate 55% among 1,800 | AID 720658;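 active means mean inhibition across replicates above the hit cutoff set in the primary screen, cut at about 30% in these data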;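 further: 0% = wild-type ABHD4 with DMSO and 100% = catalytically dead S159A mutant with DMSO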
* hit, by the source's call; / = no result shown; ! = a repeat was not active. Sampled rows, rich in hits. Any-hit rate of the full collection: about 2.3%.

SMILES	HTRA1 inhibitor	TCR CD3 inh	SIAE primary	pPAFAH FP inh	ABHD4 inh	ABHD4 confirm
CC(C)c1[nH]nc2c1C(c1ccc(F)cc1)NC2=O (stereo not drawn)	/	1	-13	/	-5	/
Oc1ccc(Br)cc1C=Nc1ccc2c3c(cccc13)CC2	20	14	7	28*	55*	22
O=c1[nH]c(S)c(/C=C2\C=Nc3ccccc32)s1	/	-8	-2	25*	30*	35*
CN(Cc1ccccc1F)C(=O)C1C2C=CC3(CN(Cc4ccccc4)C(=O)C13)O2 (stereo not drawn)	/	/	0	/	4	/
CCc1nc2ccc(C(=O)Nc3cc(-c4ccccc4)ccc3OC)cn2c1N(CC)Cc1cccc(Br)c1	/	2	2	/	31*	27
CC(=O)Oc1cccc2c1C(=O)c1c(OC(C)=O)cc(C(=O)O)cc1C2=O	2	-4	4	3	48*	18
CCOC(=O)c1c(-c2ccc(OC)cc2)oc2cc(Br)c(O)cc12	-16	6	2	1	11	/
Nc1ccc2nc(-c3cccs3)[nH]c2c1	7	-11	11	11	31*	30*
COc1ccccc1C(=O)N(Cc1ccccn1)CC1CCCO1 (stereo not drawn)	/	/	0	/	6	/
Cc1cccc(NC(=O)NNC(=O)c2ccccn2)c1	3	-1	-6	6	30*	27
CC(C)CN1C(=O)C[C@]2(C(=O)N(C)c3ccc(NC(=O)c4cc(F)ccc4F)cc32)C1c1ccccc1 (stereo partly drawn)	/	/	-3	/	2	/
F[B-](F)(F)COCc1ccccc1C#Cc1ccccc1	/	-3	0	/	77*	79*
Cc1ccc(Nc2ccc(C(=O)O)cc2[N+](=O)[O-])cc1	4	-13	-2	7	30*	55*
O=C1Cc2cc(S(=O)(=O)N3CCN(c4ccc(C(=O)O)cc4)CC3)ccc2N1	/	3	-4	/	33*	10
N#C/C(C(N)=O)=c1/ccc2c(c1)N1C3=C(CCCC3)CC3CCCCC31N=2 (stereo not drawn)	/	10	6	9	49*	49*
CCC[C@@H](CN1CCC[C@H]1CN1C(N)=NC[C@H]1CC(C)C)N1C[C@@H](Cc2ccccc2)N(CCCC2CCCC2)C1=N	-5	2	15	-2	34*	26
C/C(=N\Nc1ccc(Cl)c(C(=O)O)c1)c1ccc[nH]1	17	-7	10	33*	35*	50*
OC[C@@H]1CN(Cc2ccccc2)C[C@H](n2cnc3c(NCc4ccncc4)ncnc32)O1	/	4	-1	/	-3	/
Nc1[nH]c(C(=O)c2ccc(Br)cc2)c(-c2ccccc2)c1C(=O)NCCc1c[nH]c2ccccc12	/	-3	12	/	10	/
CC(C)c1ccc(Nc2ccc(C(=O)O)cc2[N+](=O)[O-])cc1	-1	3	13	11	61*	69*
CCC(C)Sc1cccc(-c2nc3ccc(C)cn3c2NCc2ccccc2)c1 (stereo not drawn)	-22	-3	5	21	36*!	32*
O=C1CCCCc2cc(O)c(O)cc21	12	5	7	/	10	/
CC(NCc1ccco1)C(=O)N1CCN(c2cccc(C(F)(F)F)c2)CC1 (stereo not drawn)	/	/	6	/	3	/
COC(=O)N1C[C@H](OCc2cn(-c3ccc(OC)cc3)nn2)[C@H]2C[C@@H]1c1ccccc1O2	/	4	3	/	0	/
NNC(=O)c1cc(-c2ccc(N)cc2)nc2ccc(Br)cc12	/	-2	3	-5	40*	4
SMILES	HTRA1 inhibitor	TCR CD3 inh	SIAE primary	pPAFAH FP inh	ABHD4 inh	ABHD4 confirm
COC1=C[C@H](C(=O)NCc2ccc(Br)cc2)[C@H](C)[C@@H](c2ccccc2)CC1=O	/	/	3	/	-13	/
CCN(CC)C(=O)c1csc(COCCO)n1	/	-3	1	/	-8	/
CC(=NNc1nc2ccccc2s1)c1ncccn1	16	-5	-7	/	35*	27
O=C(NN=Cc1cccc(O)c1O)c1ccccc1	/	3	8	/	39*	7
COC[C@H]1CCCN1c1cccc2c1S(=O)(=O)N1CC[C@H](C1)O2	/	/	2	/	3	/
COc1cc2c3c(c1)/C(=C1/SC(NC(C)=O)=NC1=O)C(=O)N3C(C)(C)C=C2C	9	1	25*	8	38*	27
CCCCC#Cc1ccc(C(=O)NNC(=O)Nc2ccccc2)o1	1	-9	1	-1	4	/
Cc1cc(C)c(OCC(=O)OCC(=O)NC2CCCCCCC2)c(C)c1	1	8	-1	18	0	/
Fc1ccccc1N1CCN(c2nc(-c3cccs3)nc3ccccc23)CC1	-26	1	-10	-3	33*	-25
C[C@H]1[C@@H](OC(=O)NCc2cccc(Cl)c2)CC[C@@]23CCCN2C(=O)CCC[C@@H]13	/	/	4	/	2	/
C=CCN1C(=O)[C@@H](CC(=O)NCCCC)[C@]2(C(=O)OCC)CCCCC/C=C/12	/	/	-4	/	-1	/
CC(C)CNC(=O)COC(=O)c1c2c(nc3ccccc13)/C(=C\c1cccs1)CC2	-41	-1	-4	/	-1	/
O=C(O)c1cc(-c2ccc(/C=N/NC(=S)Nc3ccccc3)o2)ccc1Cl	/	15	6	23	39*	50*
CC(C)=CCC/C(C)=C/C[C@]12C[C@H](C(=O)O)N(C(=O)OC(C)(C)C)[C@@H]1N(C(=O)OC(C)(C)C)c1ccccc12	/	/	1	/	51*	40*
CC(NCC(O)COCCC12CC3CC(CC(C3)C1)C2)c1ccccc1 (stereo not drawn)	-6	3	-3	-4	31*	28
Cc1ccc(N=Cc2cc3c(cc2[N+](=O)[O-])OCO3)cc1[N+](=O)[O-]	/	6	4	31*	42*	30*
Cc1cc(-c2n[nH]c(=S)n2N=Cc2ccc(O)cc2)n[nH]1	/	/	1	/	-2	/
Cc1ccccc1-c1nnc2n1N=C(c1ccc(O)c(O)c1)CS2	/	/	14	/	32*	21
CN1[C@H](Cc2ccccc2)COc2cc(N3CCCC3)ccc2S1(=O)=O	/	/	1	/	-11	/
CCOC(=O)c1c(C)n(-c2ccc(C)cc2)c2c(C(C(C)=O)C(=O)O)c(Br)c(O)c(O)c12 (stereo not drawn)	34	1	-2	18	41*	31*
COCCN1C(=O)/C(=C2/C(=O)N(CC(=O)Nc3ccccc3Cl)c3ccccc32)SC1=S	-3	-1	0	2	-1	/
Cc1nn(CCC(=O)NNC(=O)Nc2ccccc2)c(C)c1[N+](=O)[O-]	/	/	2	/	2	/
COCC(C)N1CC(O)=C(c2nc(-c3ccc(Cl)cc3)cs2)C1=N (stereo not drawn)	8	0	6	16	32*	29
Nc1ccc2c(O)cc(S(=O)(=O)O)cc2c1	25	14	-15	/	39*	26
